Numbering of substitutions follows the chain as printed.

As a reminder, the Ki is the equilibrium dissociation constant of an inhibitor or competing ligand from its target. A higher Ki goes with weaker binding.

The target in the first experiment is T1, SHV-5 extended spectrum beta-lactamase (Escherichia coli, UniProt Q6REX6).
T1 sequence (Q6REX6 whole entry): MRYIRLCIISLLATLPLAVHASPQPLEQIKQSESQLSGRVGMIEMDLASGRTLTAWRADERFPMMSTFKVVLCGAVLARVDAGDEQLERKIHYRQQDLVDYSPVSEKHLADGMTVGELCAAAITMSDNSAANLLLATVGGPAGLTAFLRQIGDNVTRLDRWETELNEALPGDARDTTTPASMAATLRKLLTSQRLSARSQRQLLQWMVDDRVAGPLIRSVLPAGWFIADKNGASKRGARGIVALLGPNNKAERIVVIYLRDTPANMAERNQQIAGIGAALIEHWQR
The experiment is described as follows: Binding affinity at Beta-lactamase SHV5 expressed in Escherichia coli DH10B cells. A digest of the protocol:
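Purified SHV-5 enzyme, expressed in E. coli DH10B from pBCSK(−); purity checked by SDS-PAGE. Ki from continuous spectrophotometric competition assays at room temperature: increasing inhibitor concentrations against nitrocefin at 4 to 6 times its Km. Percent inhibition fitted using the nitrocefin Km. Inhibition mode from full progress curves at varied nitrocefin, without inhibitor and at two inhibitor concentrations.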
Compound `CC(C)(O/N=C(\C(=O)NCB(O)O)c1csc(N)n1)C(=O)O` [CEFTAZIDIME BATSI] came in with a Ki of 4.5 µM.

For the compound `CC(=O)NCB(O)O` [ACETAMIDOMETHYLBORONIC ACID], the Ki turned out to be 360 µM. Against the preceding compound, the Ki is about 80-fold higher.

On to `CO/N=C(\C(=O)NCB(O)O)c1csc(N)n1` [CEFOTAXIME BATSI], for which the Ki was 5 µM. This Ki is about 72-fold lower than that of the compound before.

Test system in the next experiment: not listed separately
The experiment is described as follows: Binding affinity at Beta-lactamase SHV2 G238S expressed in Escherichia coli DH10B cells. In a few lines:
(§1)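 Enzyme cloned in pBCSK(−), expressed in E. coli DH10B, purified, then further purified by size-exclusion HPLC; purity checked by SDS-PAGE. Ki found by competing increasing inhibitor concentrations against nitrocefin at 4–6 × Km in continuous spectrophotometric assays at room temperature. Percent inhibition was fitted to an equation using the nitrocefin Km.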
Turning to `CC(C)(O/N=C(\C(=O)NCB(O)O)c1csc(N)n1)C(=O)O` [CEFTAZIDIME BATSI], affinity was put at a Ki of 6.8 µM.

The compound `CC(=O)NCB(O)O` [ACETAMIDOMETHYLBORONIC ACID] registered a Ki of 330 µM.

`CO/N=C(\C(=O)NCB(O)O)c1csc(N)n1` [CEFOTAXIME BATSI] registered a Ki of 3.4 µM.

Test system in another experiment: not listed separately
Briefly: Binding affinity at Beta-lactamase D104K G238S expressed in Escherichia coli DH10B cells. A digest of the protocol:
as §1
`CC(C)(O/N=C(\C(=O)NCB(O)O)c1csc(N)n1)C(=O)O` [CEFTAZIDIME BATSI] registered a Ki of 4.5 µM.

`CC(=O)NCB(O)O` [ACETAMIDOMETHYLBORONIC ACID]: affinity was put at a Ki of 300 µM.

The compound `CO/N=C(\C(=O)NCB(O)O)c1csc(N)n1` [CEFOTAXIME BATSI] yielded a Ki of 1.1 µM.

The next experiment has as its target T2, Beta-lactamase SHV-1 (Escherichia coli, UniProt P0AD63).
T2 sequence (P0AD63 whole entry): T1 sequence (Q6REX6 whole entry) with Q31L, N231T, S234G, K235E, N265S
Briefly: Binding affinity at Beta-lactamase SHV1 expressed in Escherichia coli DH10B cells. In a few lines:
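SHV-1 cloned in pBCSK(−), expressed in E. coli DH10B and purified; purity checked by SDS-PAGE. Ki found by competing increasing inhibitor concentrations against nitrocefin at 4–6 × Km in continuous spectrophotometric assays at room temperature. Percent inhibition was fitted to an equation using the nitrocefin Km.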
Compound `CC(C)(O/N=C(\C(=O)NCB(O)O)c1csc(N)n1)C(=O)O` [CEFTAZIDIME BATSI] yielded a Ki of 2.2 µM.

With `CC(=O)NCB(O)O` [ACETAMIDOMETHYLBORONIC ACID], the Ki turned out to be 300 µM.

In the case of `CO/N=C(\C(=O)NCB(O)O)c1csc(N)n1` [CEFOTAXIME BATSI], the affinity, expressed as Ki, was 8.9 µM.

Test system in another experiment: not listed separately
The experiment is described as follows: Binding affinity at Beta-lactamase D104K expressed in Escherichia coli DH10B cells. In a few lines:
as §1
In turn, `CC(C)(O/N=C(\C(=O)NCB(O)O)c1csc(N)n1)C(=O)O` [CEFTAZIDIME BATSI] registered a Ki of 0.7 µM.

`CC(=O)NCB(O)O` [ACETAMIDOMETHYLBORONIC ACID] gave a Ki of 190 µM.

The compound `CO/N=C(\C(=O)NCB(O)O)c1csc(N)n1` [CEFOTAXIME BATSI] showed a Ki of 5 µM.

These data come from ChEMBL document CHEMBL1146195, “Use of novel boronic acid transition state inhibitors to probe substrate affinity in SHV-type extended-spectrum beta-lactamases” (Antimicrob Agents Chemother, 2007).
